Jurkat NFkB inh: lowers PMA/ionomycin-induced NF-kB signal in Jurkat cells | PMA/ionomycin-induced NF-kB luciferase reporter, luminescence | inhibition, % at 4 µM | hit rate 0.53% among 330,000; in the data active = inhibition above about 50%
HSF1 inhib: HSF1 inhibition. activity change, negative = inhibition, % at 7.5 µM (by protocol). hit rate 0.77% among 300,000. NIH3T3-HGL HSE-luciferase, MG132-induced, luminescence 8 h; active compounds read low;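 active = more than half of replicate wells show activity change below -50%, luminescence cut by over half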;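 note: luciferase reports HSF-1 transcriptional activity via heat shock element; 0% = median of DMSO wells and -100% = zero luminescence signal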
HSF1 activator: increases HSF-1 driven luciferase reporter signal. NIH3T3-HGL HSF-1 luciferase reporter, MG132, 8 h; 100% = twice DMSO control signal. activation, % at 9 µM. hit rate 1.7% among 300,000;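 active = mean replicate activation of at least 50% with a set share of replicates each reaching 50%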;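 note: 0% = median of the neutral control wells and 100% = twice that signal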
GPR7 antag: blocks human GPR7 receptor signaling | P48145 | GPR7-expressing cells, fluorescence antagonist assay | inhibition, % at 4.4 µM | hit rate 1.1% among 290,000 | AID 1861; in the data active = inhibition above about 16%, passing the limit was not always enough;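 note: cells stimulated with the agonist NPW; 0% = agonist with vehicle and 100% = vehicle without agonist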
Target sequence (P48145 whole entry, looked up): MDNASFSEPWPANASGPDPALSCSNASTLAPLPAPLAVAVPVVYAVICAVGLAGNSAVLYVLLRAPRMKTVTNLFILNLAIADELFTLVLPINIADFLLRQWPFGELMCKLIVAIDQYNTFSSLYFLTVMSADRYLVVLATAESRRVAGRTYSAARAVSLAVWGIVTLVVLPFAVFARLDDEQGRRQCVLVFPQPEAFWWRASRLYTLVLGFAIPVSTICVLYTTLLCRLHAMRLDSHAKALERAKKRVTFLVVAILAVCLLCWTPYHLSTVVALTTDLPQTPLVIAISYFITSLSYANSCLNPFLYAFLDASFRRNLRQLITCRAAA
697 NFkB inh: inhibitors of the PMA/ionomycin-induced NF-kB reporter in 697 B cells; 697 B-cell NF-kB luciferase reporter, 16 h; inhibition, % at 4 µM; hit rate 0.33% among 330,000; AID 435022; in the data active = inhibition above about 35%
T cruzi repl: blocks replication of Trypanosoma cruzi; T. cruzi beta-gal in NIH3T3, luminescence, 90 h; inhibition, % (test concentration not listed); hit rate 1.4% among 300,000; AID 1885;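 active = mean inhibition across valid replicates above about 55%, limit read from the data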;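 note: signal also drops with host cell toxicity which is not excluded here; 0% = plate median of DMSO wells and 100% = zero luminescence signal; higher percent means less beta-gal luminescence so fewer parasites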
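System – NIH/3T3 host cells with β-galactosidase reporter T. cruzi · Doses – single 50 nL compound addition per well in DMSO · Reagent – 5000 T. cruzi trypomastigotes/well · Medium – Low-serum DMEM with 2% FBS · Timing – ≥90 h infection period, 3 h prior cell attachment · Evaluation – parasite load inhibition, % · Technique – GalScreen luminescence, 60 min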
An asterisk follows results filed as active; / = no result given; ! = not confirmed by another sample. This is a sample that favours compounds with a hit; in the whole collection about 4.8% have one here.

SMILES	Jurkat NFkB inh	HSF1 inhib	HSF1 activator	GPR7 antag	697 NFkB inh	T cruzi repl
CCCc1ccc2oc(C(=O)N3CCC(COC)C3)c(C)c2c1 (stereo not drawn)	-98.2	32.6	60.9*	-15.9	-100.8	8.2
CC(C)(Oc1ccc(Cl)cc1)C(=O)Nc1ccc2oc(=O)ccc2c1	23.1	6.6	-7.4	-25.1	15.2	9.8
Cc1ccc(OCCSc2ncccn2)c(C)c1	/	36.1	61.8*	0.3	/	8.1
O=C(COc1ncnc2cc([N+](=O)[O-])ccc12)NCCc1ccc(Cl)cc1	-0.1	-3.9	5.1	7.3	19.8	55.7*
COc1ccc(/C=C(\NC(=O)c2ccccc2)C(=O)N/N=C/c2sccc2C)cc1	10.4	56.5	96.9*	-6.5	-15.7	42.3
Cc1onc(-c2ccccc2)c1C(=O)OCC(=O)Nc1ccc(OC(F)(F)F)cc1	-8.1	/	/	/	-13.4	/
CCC(c1nnnn1Cc1ccco1)N(Cc1ccccc1OC)Cc1cc2cc(C)ccc2[nH]c1=O (stereo not drawn)	-10.4	88.4	89.2*	-0.6	-13.0	43.6
Cc1cc(F)ccc1NC(=O)Nc1ccc2c(c1)OCO2	-29.6	-4.9	4.2	3.5	-20.4	-8.8
O=C(Nc1ccccc1-c1nnc(SCc2ccc(Cl)cc2)o1)c1ccccc1	-4.7	-3.4	14.8	-17.5	-7.9	71.2*
Cc1ncc([N+](=O)[O-])n1CC(=O)Nc1ccc(F)cc1	-4.4	-73.9*	-77.7	-4.8	-2.2	-6.1
CCN1/C(=C(\O)c2ccccc2)C(=O)c2ccccc2S1(=O)=O	-2.8	-69.8*	-78.4	15.9	-0.4	-14.2
O=C(c1ccccc1C(=O)N1CCN(c2ccccc2)CC1)N1CCN(c2ccccc2)CC1	6.1	-3.0	25.4	-7.8	8.6	-10.0
COc1ccc(C(=O)c2c(C(F)(F)F)oc3c2C(=O)c2ccccc2C3=O)cc1OC	31.9	-39.0	-37.9	6.1	-26.2	64.7*
COc1cc(CNCc2c[nH]c3ccccc23)cc(OC)c1	19.5	-2.3	1.9	15.3	0.7	78.0*
CCC(c1nnc(SCC(=O)Nc2c(F)cccc2F)n1Cc1ccccc1)N(C)C (stereo not drawn)	-1.6	-1.0	15.6	-12.4	-21.5	-1.9
CC(C)c1ccc(C2NC(=O)c3ccccc3O2)cc1 (stereo not drawn)	12.1	34.9	71.4*	13.7	-20.5	0.4
CCOC(=O)c1sc(NC(=O)c2ccc(C)s2)cc1C	-125.9	49.3	68.7*	-1.2	-29.8	-5.5
CCOC(=O)c1c(NC(C)=O)sc2c(OC)c(Br)ccc12	0.3	-3.3	6.6	-10.6	7.2	2.4
Cc1cc(-c2ccc(S(=O)(=O)N3CCN(c4ccccc4F)CC3)s2)on1	37.7	-5.1	-6.1	16.4	-8.3	5.4
Oc1ccc(/C(Cc2ccc3ccccc3n2)=N\Nc2ccccc2)c(O)c1	-3.6	16.4	28.7	-0.1	0.9	-10.1
CCOC(=O)N1CCC(NC(=O)CSCc2nc(-c3ccc(OCC)cc3)oc2C)CC1	4.9	19.9	34.1	-9.5	-1.8	4.4
O=C(NCc1ccncc1)c1ccc(Cl)c(S(=O)(=O)N2CCOCC2)c1	8.9	-76.3*	-80.7	2.6	5.3	-1.9
Cc1cc(Br)c2c(c1)/C(=C/C(=O)c1cccs1)C(=O)N2	3.8	2.7	-7.9	8.7	-13.8	58.4*
N#C/C(=N\Nc1ccc(F)cc1)C(=N)N1CCCCC1	-114.8	39.1	43.9	7.8	-146.6	1.6
C#CCN1N=C(c2ccc(C)cc2)CSC1=O	19.7	0.4	10.4	/	-23.7	3.0
SMILES	Jurkat NFkB inh	HSF1 inhib	HSF1 activator	GPR7 antag	697 NFkB inh	T cruzi repl
CC1=C(C(=O)NCc2ccccc2)C(c2cccs2)NC(=S)N1 (stereo not drawn)	-18.6	-5.2	1.2	-9.6	2.7	5.1
Cc1ccc2nc(SCC(=O)N3CCCCC3)nc(=O)n2c1	-21.6	2.8	2.0	/	-0.2	-8.6
Cc1ccc(-c2nn3c(C)nnc3c3ccccc23)cc1S(=O)(=O)NCCO	-4.9	4.0	17.6	2.0	18.1	-4.1
Oc1ccc(Cl)cc1Cc1cc(Cl)ccc1O	-0.2	45.0	46.7	35.4*	-9.4	-6.7
CCOC(=O)C1CCCN(Cc2ccc(OCc3ccccc3)cc2)C1 (stereo not drawn)	-15.7	-3.3	12.8	23.1	-2.1	62.2*
CCc1ccc(NC(=O)C(C)OC(=O)CCC(=O)c2cccs2)cc1 (stereo not drawn)	2.1	-11.0	0.1	-11.1	3.8	4.4
CCN(CC)S(=O)(=O)c1cccc(-c2nnc(SCc3nc4ccccc4s3)o2)c1	-28.7	39.8	62.2*	1.5	-77.2	22.3
C/C(CCc1oc2c(Br)cc(Br)cc2c1-c1ccc(C)o1)=N\O	-5.1	39.7	79.6*	7.2	-36.2	45.4
